{"data": "Measurements gathered from unrelated publications", "target": "NUAK family SNF1-like kinase 1 (NUAK1, Homo sapiens, UniProt O60285)", "note": "Lines come from different studies, so protocols differ."}
{"Compound": "COc1cc2c(Nc3ccc(Br)cc3F)ncnc2cc1OCC1CCN(C)CC1", "assay": "cell-free assay", "setting": "0.5 µM", "measurement": "remaining signal", "result": "92.7%"}
{"Compound": "Cc1nn(CC(F)(F)F)cc1Nc1ncc(Br)c(NCc2ccc(S(N)(=O)=O)cc2)n1", "assay": "enzyme activity, inhibitor, radiometric", "setting": "1 µM", "measurement": "remaining activity", "result": "58%"}
{"Compound": "FC(F)c1nc2ccccc2n1-c1nc(N2CCOCC2)nc(N2CCOCC2)n1", "assay": "enzyme activity, inhibitor", "setting": "10 µM", "measurement": "remaining activity", "result": "90%"}
{"Compound": "Brc1cnc(Nc2cccc(CN3CCOCC3)c2)nc1NCCc1c[nH]cn1", "assay": "enzyme activity, inhibitor, radiometric", "setting": "1 µM", "measurement": "remaining activity", "result": "1%"}
{"Compound": "CC/C(=N\\NC(=O)NCc1cccc(O)c1)c1ccc(O)c(C)c1O", "assay": "enzyme activity, inhibitor", "setting": "0.1 µM", "measurement": "inhibition", "result": "-2.5%"}
{"Compound": "CN(C)C(=O)Cn1cc(-c2nc(C3(c4ccc(-c5cnc(N)nc5)cc4)CC3)no2)cn1", "assay": "cell-free assay, competition with immobilised ligand", "setting": "1 µM", "measurement": "remaining binding", "result": "82%"}
{"Compound": "CN(C)C1CCN(CC#Cc2nn(C3CCCC3)c3nc(NCc4ccccc4)ncc23)C1 (stereo not drawn)", "assay": "enzyme activity, inhibitor, FRET", "setting": "10 µM", "measurement": "inhibition", "result": "48%"}
{"Compound": "C=CC(=O)Nc1cc(Nc2nccc(Nc3cc(Cl)c(F)cc3C(C)(C)O)n2)c(OC)cc1N1CC[C@@H](N(C)C)C1", "assay": "enzyme activity, inhibitor", "setting": "1 µM", "measurement": "inhibition", "result": "17%"}
{"Compound": "N#CCCc1ccc2c(c1)-c1[nH]c3ccc([N+](=O)[O-])cc3c1CC(=O)N2", "assay": "cell-free assay", "setting": "0.5 µM", "measurement": "remaining signal", "result": "14.1%"}
{"Compound": "CNC(=O)c1cc(Oc2ccc(NC(=O)Nc3ccc(Cl)c(C(F)(F)F)c3)cc2)ccn1", "assay": "enzyme activity, inhibitor", "setting": "10 µM", "measurement": "inhibition", "result": "2%"}
{"Compound": "c1cc(CN2CCOCC2)cc(Nc2ncc(C3CC3)c(NCCc3c[nH]cn3)n2)c1", "assay": "enzyme activity, inhibitor, radiometric", "setting": "1 µM", "measurement": "remaining activity", "result": "6%"}
{"Compound": "CCCS(=O)(=O)Nc1ccc(F)c(C(=O)c2c[nH]c3ncc(-c4ccc(Cl)cc4)cc23)c1F", "assay": "enzyme activity, inhibitor", "setting": "1 µM", "measurement": "inhibition", "result": "< 20%"}
{"Compound": "NS(=O)(=O)c1ccc(CNc2ccnc(Nc3cccc(NC(=O)N4CCCC4)c3)n2)cc1", "assay": "enzyme activity, inhibitor, radiometric", "setting": "1 µM", "measurement": "remaining activity", "result": "78%"}
{"Compound": "CO[C@@H](C)c1c(Nc2ccc([C@H](N(C)C(=O)C3CCS(=O)(=O)CC3)C(F)(F)F)cc2)cnc2cc(Cl)nn12", "assay": "cell-free assay, competition with immobilised ligand", "setting": "1 µM", "measurement": "remaining binding", "result": "98%"}
{"Compound": "CN1CCc2cc(Nc3ncc(C4CC4)c(NCCCNC(=O)C4CCC4)n3)ccc2C1", "assay": "enzyme activity, inhibitor, radiometric", "setting": "1 µM", "measurement": "remaining activity", "result": "6%"}
{"Compound": "CN([C@@H]1CCc2c(CC(=O)O)c3ccccc3n2C1)S(=O)(=O)c1ccc(F)cc1", "assay": "cell-free assay, competition with immobilised ligand", "setting": "1 µM", "measurement": "remaining binding", "result": "100%"}
{"Compound": "O=C(NCCCNc1nc(Nc2cccc(NC(=O)N3CCCC3)c2)ncc1I)c1cccs1", "assay": "enzyme activity, inhibitor, radiometric", "setting": "1 µM", "measurement": "remaining activity", "result": "2%"}
{"Compound": "CNCc1ccccc1-c1csc([C@@H](C)Nc2nc(C)nc3cc(OC)c(OC)cc23)c1", "assay": "cell-free assay, competition with immobilised ligand", "setting": "1 µM", "measurement": "remaining binding", "result": "97%"}
{"Compound": "Cc1ccc(Nc2nccc(N(C)c3ccc4c(C)n(C)nc4c3)n2)cc1S(N)(=O)=O", "assay": "enzyme activity, inhibitor", "setting": "0.3 µM", "measurement": "inhibition", "result": "14%"}
{"Compound": "N#Cc1ccc(Nc2ccc3[nH]c(=O)[nH]c3c2)c(Cl)c1", "assay": "cell-free assay, competition with immobilised ligand", "setting": "1 µM", "measurement": "remaining binding", "result": "100%"}
{"Compound": "Cc1nn(CC(F)(F)F)cc1Nc1ncc(C2CC2)c(NCCc2c[nH]cn2)n1", "assay": "enzyme activity, inhibitor, radiometric", "setting": "1 µM", "measurement": "remaining activity", "result": "73%"}
{"Compound": "CN(C(=O)c1ccccc1)c1cc(N(C)c2ccc3c(c2)CCc2ccc(C(=O)NCCN4CCOCC4)cc2C3=O)ccc1F", "assay": "cell-free assay, competition with immobilised ligand", "setting": "1 µM", "measurement": "remaining binding", "result": "100%"}
{"Compound": "O=C(NCCCNc1ccnc(Nc2cccc(NC(=O)N3CCCC3)c2)n1)C1CCC1", "assay": "enzyme activity, inhibitor, radiometric", "setting": "1 µM", "measurement": "remaining activity", "result": "87%"}
{"Compound": "O=C1NC(c2ccccn2)Sc2ccccc21 (stereo not drawn)", "assay": "cell-free assay, competition with immobilised ligand", "setting": "1 µM", "measurement": "remaining binding", "result": "95%"}
{"Compound": "O=C(Nc1cnn(-c2csc(C(=O)NC3COC3)c2)c1)Nc1c(F)cccc1Cl", "assay": "enzyme activity, inhibitor", "setting": "5 µM", "measurement": "remaining activity", "result": "95.2%"}
{"Compound": "CCN(CC)CCNC(=O)c1c(C)[nH]c(/C=C2\\C(=O)Nc3ccc(F)cc32)c1C", "assay": "cell-free assay", "setting": "0.5 µM", "measurement": "remaining signal", "result": "2.75%"}
{"Compound": "COc1ccc2c(c1)O[C@@H](c1ccc(OC)c(OC)c1)C[C@H]2NC(=O)C1(c2ccc3c(c2)OC(F)(F)O3)CC1", "assay": "cell-free assay, competition with immobilised ligand", "setting": "1 µM", "measurement": "remaining binding", "result": "86%"}
